Hits are enriched below; roughly 4.5% of the tested compounds scored in any of these assays.
CHOP inh: inhibitors of CHOP promoter induction, primary screen, cell-based, unfolded protein response, luciferase reporter; hit rate 3.8% among 220,000; CHO-K1 CHOP-promoter luciferase, tunicamycin-induced, 15-18 h; inhibition, % at 10 µM;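 active means compounds that reduced the stress-induced luciferase reporter signal by more than about 70% of percent inhibition, limit read from the data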;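 further: 0% = tunicamycin plus vehicle and 100% = wells without tunicamycin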
UPR CHOP act: activators of apoptotic CHOP UPR arm, primary screen, cell-based, CHO-CHOP luciferase reporter, luminescence, uHTS; UPR activation; percent of tunicamycin response over DMSO baseline; activation, % at 10 µM; hit rate 0.34% among 330,000; AID 449763, 2010;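 active means at 10 µM dose, activation of 40% or more, normalized to positive control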;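 further: 100% = tunicamycin at 10 µg/mL and 0% = DMSO alone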
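Assay system: CHO-CHOP cells, stable luciferase reporter of PERK-eIF2a-CHOP signalling / Buffer or medium: F12 plus 10% serum / Compound dosing: one dose, 10 µM in 0.5% DMSO / Times: 6 h compound treatment, 37 °C / Technique: luciferase luminescence / Read-out: % reporter activation, DMSO baseline versus tunicamycin full activation / Benchmarks: tunicamycin and DMSO controls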
XBP1 UPR activ: activators of adaptive XBP1 UPR arm, primary screen, cell-based, CHO-XBP1 luciferase reporter, luminescence, uHTS; IRE1-XBP1 UPR activation; percent of tunicamycin response, DMSO as zero; activation, % at 20 µM; hit rate 0.33% among 330,000; AID 463104, 2010;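 active means versus positive control, 20 µM dose yields 30% or more activation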;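 further: 100% = tunicamycin at 10 µg/mL and 0% = DMSO only wells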
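Material: CHO cell line with stable XBP1 luciferase reporter; buffer or medium: F12 medium containing 10% fetal bovine serum; compound: single point, 20 µM final compound, 1% DMSO; incubation: 6 h treatment, 37 °C; measured by: glow luminescence from Steady-Glo reagent; evaluation: activation, % of tunicamycin; control set: tunicamycin high, DMSO low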
M18AAP inhibitor: PfM18AAP inhibitors, malaria aminopeptidase, primary screen, biochemical, QFRET, recombinant enzyme. H-Glu-NHMec fluorogenic cleavage. inhibition, % at 7.35 µM. hit rate 1.2% among 290,000;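 active means inhibition above the campaign mean inhibition over all tested compounds plus 3 SD, cut at about 28% in these data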;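 further: 0% = plate median of test compound wells and 100% = 2 mM ZnCl2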
HCV NS3 hel inh: inhibitors of HCV NS3 helicase, primary screen, biochemical, Cy5 molecular beacon fluorescence; inhibition, % at 10.9 µM; hit rate 0.56% among 290,000; NS3 helicase DNA unwinding; Hepatitis C virus NS3 helicase;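 active means inhibition above the mean of all tested compounds plus 3 SD, set per campaign, cut at about 35% in these data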;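 further: 0% = DMSO wells and 100% = thioflavine S control wells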
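Assay system: hepatitis C virus NS3 helicase domain fragment enzyme. Also added: annealed dual-labelled DNA beacon duplex, ATP-started. Timing: 1 h reaction at 25 °C, ATP-initiated. Technique: Cy5 fluorescence at 0 and 60 min, beacon hairpin quenching. Evaluation: % inhibition of unwinding. Replication: one well per compound.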
p97 ATPase inh: inhibitors of human p97 ATPase, primary screen, biochemical; Transitional endoplasmic reticulum ATPase (Homo sapiens), P55072; recombinant p97 ATPase, Kinase-Glo ATP luminescence, 3 h; inhibition, % at 8 µM; hit rate 0.42% among 220,000; AID 1481, 2009; in the data active means inhibition above about 15%;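 further: 0% = DMSO vehicle and 100% = wells lacking enzyme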
Target sequence (P55072 whole entry, looked up): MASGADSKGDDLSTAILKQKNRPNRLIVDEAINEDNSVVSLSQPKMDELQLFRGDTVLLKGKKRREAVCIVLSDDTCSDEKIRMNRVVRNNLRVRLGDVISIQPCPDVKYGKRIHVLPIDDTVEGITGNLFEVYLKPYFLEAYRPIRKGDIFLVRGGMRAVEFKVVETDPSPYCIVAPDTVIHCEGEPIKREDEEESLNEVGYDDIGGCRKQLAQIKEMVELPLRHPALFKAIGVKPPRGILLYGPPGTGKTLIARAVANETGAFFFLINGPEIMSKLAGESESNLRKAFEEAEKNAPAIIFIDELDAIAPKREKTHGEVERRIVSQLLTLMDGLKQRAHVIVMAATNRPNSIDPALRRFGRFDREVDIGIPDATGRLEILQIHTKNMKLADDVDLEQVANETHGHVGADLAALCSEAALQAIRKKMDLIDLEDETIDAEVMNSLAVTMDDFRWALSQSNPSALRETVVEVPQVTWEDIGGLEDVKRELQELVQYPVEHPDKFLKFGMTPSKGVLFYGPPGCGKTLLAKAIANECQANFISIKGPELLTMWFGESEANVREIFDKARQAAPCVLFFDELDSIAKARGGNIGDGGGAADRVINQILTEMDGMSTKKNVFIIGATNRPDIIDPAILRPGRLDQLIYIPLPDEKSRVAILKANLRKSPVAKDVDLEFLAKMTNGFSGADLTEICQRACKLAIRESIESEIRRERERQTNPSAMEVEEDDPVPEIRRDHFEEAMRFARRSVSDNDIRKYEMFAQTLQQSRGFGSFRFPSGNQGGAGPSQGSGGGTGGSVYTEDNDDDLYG
CHOP UPR conf: activators of apoptotic CHOP UPR arm, confirmation, cell-based, CHO-CHOP luciferase reporter, single concentration | activation, % at 10 µM | hit rate 64% among 1,000 | CHO-CHOP cells, CHOP-luciferase reporter luminescence; percent of tunicamycin response, DMSO as zero | shares compounds with UPR CHOP act; in the data active means activation above about 33%;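 further: 0% = DMSO wells and 100% = tunicamycin 10 µg/mL wells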
XBP1 UPR conf: IRE1-XBP1 UPR arm activators, confirmation, cell-based, CHO-XBP1 luciferase reporter, luminescence, single concentration; shares compounds with XBP1 UPR activ; activation, % at 20 µM; hit rate 63% among 1,000; AID 485299, 2010;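 active means reporter signal at least 30% of the positive control's activation in two or more of four replicate wells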;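 further: plate controls were DMSO negative control for no effect and tunicamycin 10 µg/mL positive control for full effect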
Active calls of the source: *; x = no result shown.

SMILES | CHOP inh | UPR CHOP act | XBP1 UPR activ | M18AAP inhibitor | HCV NS3 hel inh | p97 ATPase inh | CHOP UPR conf | XBP1 UPR conf
CCNc1nc(NCC)nc(-n2nc(C)cc2C)n1 | -132.8 | 10.6 | 6.4 | 4.4 | 2.0 | 4.5 | x | x
CCc1ccc2nc(N(CCCN(C)C)C(=O)c3ccc(S(=O)(=O)N(C)C4CCCCC4)cc3)sc2c1 | x | 112.8* | 130.6* | -1.1 | -36.3 | x | 65.3* | x
O=C(NCc1ccccc1Br)c1cccc2c1C(=O)c1ccc(-c3ccc(OC(F)(F)F)cc3)cc1S2(=O)=O | x | 97.8* | 114.7* | x | x | x | 88.3* | 85.9*
COc1ccc(C(=O)C(CN2CCOCC2)c2ccccc2)cc1 (centres undefined) | -42.4 | 45.7* | -2.1 | 1.5 | -3.9 | -6.3 | 35.5* | x
CC(=O)c1cccc(OCC(=O)N(Cc2ccco2)c2c(N)n(Cc3ccccc3)c(=O)[nH]c2=O)c1 | x | -1.1 | -4.3 | x | x | x | x | x
CSc1nnc(NC(=O)c2nc(S(=O)(=O)Cc3cccc(C)c3)ncc2Cl)s1 | x | 55.1* | -5.7 | -20.2 | 9.8 | x | 74.9* | x
CC(C)c1cccc(-c2ccc3c(c2)S(=O)(=O)c2cccc(C(=O)NCc4ccccc4Cl)c2C3=O)c1 | x | 48.8* | 98.9* | x | x | x | 34.1* | 108.6*
O=C(c1ccc(Cl)cc1)C(CN1CCCC1)c1ccccc1 (centres undefined) | x | 150.9* | -0.2 | -13.0 | -7.8 | x | 169.7* | x
Cc1cnc(NC(=O)c2cc(S(=O)(=O)N(C)C)ccc2N2CCCC2)s1 | x | 96.1* | 98.3* | x | x | x | 105.0* | 87.3*
CCCCCCCC(=O)Nc1ccc(C(=O)N/N=C/c2cccc([N+](=O)[O-])c2)cc1 | 66.0 | 192.9* | 237.1* | 0.2 | -2.3 | 2.7 | 182.8* | 144.7*
CCc1nn(C(C)C(=O)NCc2cccc(OC)c2)c(=O)c2cc3occc3n12 (centres undefined) | x | -0.4 | -1.5 | -1.1 | 10.8 | x | x | x
O=C1C=C(N2CCOCC2)c2ccccc2C1=O | x | 41.4* | -8.4 | 6.5 | 2.1 | x | 2.6 | x
CCOC(=O)C1(CCOc2ccccc2)CCN(Cc2ccc(OCC)c(CO)c2)CC1 | x | x | x | -3.3 | -41.7 | x | x | x
CN/C=C1\C(=O)C(C)(C)Oc2ccc3ccc(=O)oc3c21 | 9.9 | -2.4 | 3.7 | 1.9 | -0.5 | 2.4 | x | x
COc1ccccc1CNC(=O)[C@H](Cc1c[nH]c2ccccc12)NC(=O)[C@@H]1Cc2ccccc2CN1 | x | 0.4 | -3.3 | -3.1 | -106.9 | x | x | x
O=C(N/N=C/c1c(F)cccc1Cl)C1CC1 | x | 0.3 | -2.3 | -5.0 | 5.3 | x | x | x
CC(=O)Nc1ccc(S(=O)(=O)NCCNS(=O)(=O)c2ccc(NC(C)=O)cc2)cc1 | x | 0.6 | -3.3 | -1.2 | 3.4 | x | x | x
COCCn1c(=NC(=O)c2ccc(S(=O)(=O)N3CCc4ccccc4C3)cc2)sc2cc(S(N)(=O)=O)ccc21 | 23.5 | 2.2 | -1.1 | 3.5 | 6.5 | 5.3 | x | x
CCN(CC)S(=O)(=O)c1ccc(-c2nnc(SCC(=O)N3CCc4ccccc43)o2)cc1 | x | 69.9* | 209.3* | x | x | x | 0.7 | 27.5
O=C(CSc1nc2nc(-c3cccs3)cc(C(F)(F)F)c2c(=O)[nH]1)C(F)(F)F | x | -0.3 | 25.2 | 10.7 | 4.2 | x | x | x
CS(=O)(=O)Oc1ccc2c(c1)O/C(=C\C=C\c1ccccc1)C2=O | 30.8 | 154.1* | 46.6* | 3.6 | 2.5 | 4.7 | 33.8* | 2.2
COc1ccccc1C(=O)NC(=S)NNC(=O)c1sc2ccccc2c1Cl | 88.6* | 48.3* | 38.4* | -10.7 | 2.2 | -2.5 | 50.7* | 53.5*
COc1ccc(OCC(=O)Nc2ccc(N3CCN(C(=O)c4ccco4)CC3)cc2)cc1 | 9.3 | 1.8 | -0.3 | -3.0 | 5.8 | 1.5 | x | x
CCOc1cc(/C=C2/C(=N)N3C=CSC3=NC2=O)ccc1OCCCOc1ccccc1C | 84.5* | 77.8* | 265.1* | 3.9 | -4.0 | -5.2 | 35.5* | 134.2*
Cc1cc(C)n(-c2nc(NC(C)(C)C)nc(NC(C)(C)C)n2)n1 | 78.4* | 108.3* | 8.9 | 0.1 | 0.8 | 3.1 | 45.3* | x
SMILES | CHOP inh | UPR CHOP act | XBP1 UPR activ | M18AAP inhibitor | HCV NS3 hel inh | p97 ATPase inh | CHOP UPR conf | XBP1 UPR conf
O=C(N/N=C/c1cccc([N+](=O)[O-])c1)c1cc2c(ccc3ccccc32)o1 | -28.8 | 104.0* | 39.8* | -6.3 | 1.0 | 1.8 | 76.5* | 15.9
O=C(COc1ccc(S(=O)(=O)N2CCCC2)cc1)N1CCCCC1 | x | 3.5 | -1.9 | -3.7 | 5.9 | x | x | x
Cc1ccc(-c2nn(-c3ccccc3)cc2CNCc2ccccc2)cc1 | 8.5 | 2.6 | 6.3 | 2.2 | -46.0 | 0.8 | x | x
COc1ccc(OCC(O)CNC2CCCC2)cc1 (centres undefined) | x | -1.0 | -5.5 | -5.2 | 6.3 | x | x | x
COc1ccc(NC2CCCN(C(=O)CCc3cn[nH]c3)C2)cc1 (centres undefined) | x | 2.0 | -1.6 | 0.9 | -2.1 | x | x | x
COc1ccc(N=c2oc3c(OC)cccc3cc2C(=O)NCc2ccco2)c(OC)c1 | 89.4* | 171.9* | 73.6* | -2.5 | -2.9 | 3.3 | 100.7* | 21.8
CON/C=C(\C=Nc1ccc(Cl)cc1Cl)c1ncc(C(F)(F)F)cc1Cl | -24.6 | -0.5 | 1.3 | 0.5 | 0.2 | 6.3 | x | x
C=CCn1c2ccccc2c2nnc(SCCN3CCOCC3)nc21 | x | 18.1 | 1.9 | 18.0 | -4.2 | x | x | x

Screening data: PubChem, several laboratories
